# T cruzi inh = blocks replication of Trypanosoma cruzi. T. cruzi beta-gal in NIH3T3, luminescence, 90 h. inhibition, % (test concentration not listed). 300,000 tested, 1.4% active. AID 1885;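 active means mean inhibition across valid replicates above about 55%, limit read from the data; inconclusive means mean below that limit but half or more replicates reach it; inactive means mean below it, under half of replicates reach it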;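 further: signal also drops with host cell toxicity which is not excluded here; 0% = plate median of DMSO wells and 100% = zero luminescence signal; higher percent means less beta-gal luminescence so fewer parasites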
#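 Read-out: Parasite load inhibition, % | Test system: Mouse NIH/3T3 fibroblasts infected with β-gal-expressing T. cruzi Tulahuen C4 | Amount: 5,000 cells/well | Medium: DMEM, 2% fetal bovine serum | Signal: GalScreen β-gal luminescence, detergent lysis, 60 min | Timing: 3 h attach, ≥90 h co-culture | Also added: Tulahuen C4 trypomastigotes, 5000/well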
# HIF activator = HIF pathway transcriptional activation. U2OS HRE-luciferase reporter, luminescence; normalized: DMSO 0%, desferrioxamine 100%. activation, % at 7.5 µM (by protocol). 300,000 tested, 0.32% active. AID 1910;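 active means mean activation of at least 10% of the iron chelator positive control signal, with at least half of replicates also reaching 10%; inconclusive means mean and replicate majority disagree about reaching 10%; inactive means mean and most replicates under 10%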
# KLF5 inhibitor = suppresses KLF5 promoter-driven expression; 290,000 tested, 0.23% active; inhibition, % at 5 µM; DLD-1 KLF5 promoter-luciferase reporter, luminescence; AID 1700;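 active means inhibition above a per-plate limit of that plate's mean compound inhibition plus 3 SD, cut at about 60% in these data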;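 further: 0% = DMSO wells and 100% = LY294002 at 200 µM; higher means less KLF5 promoter-driven luciferase light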
# Beta apoptosis = beta cell apoptosis inhibition | 300,000 tested, 0.8% active | protection from apoptosis, % (concentration not given with the values) | INS-1E cytokine-induced death, ATP luminescence, 48 h; percent of positive-control rescue, neutral wells zero;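 active means Every replicate reaches about 75%, or at least half do and their mean reaches it too, limit read from the data; inconclusive means At least half of replicates reach the limit but their mean does not; inactive means Under half of replicates reach the limit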;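 further: 0% = cytokine-treated negative control wells and 100% = positive control rescue; higher means more ATP so stronger rescue from cytokine killing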
# Bfl-1 A1 inh = inhibitors of the anti-apoptotic protein A1, read as caspase activation. MEF A1-2A-BIM cells, Caspase-Glo 3/7 luminescence, 3 h; percent of clofoctol response, vehicle zero. caspase activation, % (concentration not given with the values). 330,000 tested, 0.066% active. AID 2462;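 active means over half of replicate activation scores above 10%, or exactly half above 10 with the replicate mean above 10; inconclusive means replicate mean below 10 yet half the replicates above 10; inactive means over half of replicates below 10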
# Starred values were filed as active, the others as inactive; ? = inconclusive; . = no result given. Compounds with a hit are over-represented: about 2.3% of the library has one in this group of screens.
SMILES,T cruzi inh,HIF activator,KLF5 inhibitor,Beta apoptosis,Bfl-1 A1 inh
N[C@H]1C(O)O[C@H](CO)[C@@H](O)[C@@H]1O (stereo partly specified),9.4,0.1,.,-0.7,0.1
CN(C(=O)COC(=O)c1ccccc1NCCO)C1CCS(=O)(=O)C1 (stereo unspecified),-18.4,0.1,.,-3.9,1.0
CS(=O)(=O)Nc1ccccc1C(=O)OCC(=O)N1CCC(c2ccccc2)=N1,.,.,.,-2.0,1.9
Cc1ccc(C2/C(=C(\O)c3ccc4c(c3)OCCO4)C(=O)C(=O)N2CC2CCCO2)cc1 (stereo unspecified),.,.,-15.8,-1.2,1.1
O=C(COC(=O)/C=C/c1cccc(Cl)c1)NC1CC1,.,.,.,-3.2,-0.1
COc1ccc(CNc2oc(COc3ccc(Cl)cc3)nc2C#N)cc1,66.3*,-1.0,1.5,-4.8,-0.2
Cc1ccc(C(C)C)c(OCc2nn(CC(=O)c3ccc(OC(F)F)cc3)c3[n+]2CCCCC3)c1,?,-0.8,4.2,113.5*,-0.2
CC1CCN(CCOCCSc2ccc(Cl)cc2)CC1,54.0,-0.2,-15.4,-2.1,-2.5
Cc1ccc(C(=O)NCc2ccccn2)cc1S(=O)(=O)N1CCOCC1,.,.,.,-2.9,-1.1
O=C(Nc1ccc(OCC(F)(F)C(F)F)c(C(F)(F)F)c1)c1ccccc1O,6.5,5.5,4.3,122.0*,?
CC1CC(C)CN(c2ccc(C(=O)NCc3ccc4c(c3)OCO4)cc2[N+](=O)[O-])C1 (stereo unspecified),64.8*,-0.4,-17.3,-5.1,0.0
CN1/C(=C\C(=S)NC(=O)c2cccc(Br)c2)C(C)(C)c2ccccc21,47.3,0.2,6.6,116.1*,-0.5
N/C(=N\OC(=O)COc1ccc2ccccc2c1)c1ccncc1,18.3,1.4,0.2,.,0.1
CCn1ccnc1CNC(=O)c1ccc(OC2CCN(C(=O)COC)CC2)cc1,12.0,0.0,-29.4,.,.
CCN(CCCCCN(C)C)Cc1cc2ccccc2o1,55.4*,684.5*,-50.2,.,0.1
O=C(NC1CC(=O)N(c2ccc(Cl)cc2)C1)N1CCN(C(=O)c2ccco2)CC1 (stereo unspecified),0.6,-1.1,.,-8.5,0.3
CS(=O)(=O)N(CC(=O)Nc1c(F)cccc1F)c1ccc(C23CC4CC(CC(C4)C2)C3)cc1,69.6*,-0.6,-26.6,-4.6,0.0
O=C(c1cc(COc2cccc3cnccc23)on1)N1CCCC(CCCO)C1 (stereo unspecified),-20.5,0.6,6.1,117.0*,-1.0
CCN(CC(=O)NCc1cccs1)C(=O)c1ccc([N+](=O)[O-])o1,63.5*,-0.3,.,-15.0,0.3
COc1cccc(N/C(SCc2cccc([N+](=O)[O-])c2)=C(/C#N)C(N)=O)c1,67.2*,1.3,10.9,2.7,-0.6
O=C(O)c1ccccc1Nc1cc(Cl)c2nonc2c1[N+](=O)[O-],9.1,-0.4,-9.5,1.3,1.9
COC(=O)[C@H](Cc1ccccc1)N(Cc1ccccc1)S(=O)(=O)N(Cc1ccccc1)[C@@H](Cc1ccccc1)C(=O)OC,.,.,.,118.7*,1.3
O=C(NCC1CCCN(Cc2cccc(C(F)(F)F)c2)C1)c1ccc(F)cc1 (stereo unspecified),57.0*,-0.2,0.6,-5.5,0.2
O=C(c1ccc(C(F)(F)F)cc1)C1CCCN(C(=O)Cn2cncn2)C1 (stereo unspecified),0.8,0.1,-11.2,-0.5,0.2
Cc1ccc([N+](=O)[O-])c(OCCN2CCc3ccccc3C2)c1,17.7,0.8,-45.2,.,-0.7
SMILES,T cruzi inh,HIF activator,KLF5 inhibitor,Beta apoptosis,Bfl-1 A1 inh
CCOc1cccc(C(=O)Nc2ccccc2C(=O)N2CCN(C)CC2)c1,-14.3,-5.4,-15.1,-1.7,-0.7
C=CCn1c(N2CCCCCC2)nc2c1c(=O)[nH]c(=O)n2C,6.8,29.7*,-0.9,-5.4,0.6
CCn1ncc(CN2CCCC(CNC(=O)c3ccc(F)cc3)C2)c1C (stereo unspecified),73.4*,0.0,-8.5,-2.7,?
Cc1cc2c(cc1C)C(c1ccccc1OC(C)C)CC(=O)N2 (stereo unspecified),11.2,0.5,27.4,41.1,0.7
COc1ccc(CN2CCNC(=O)C2CC(=O)NC2CCCC2)c(OC)c1 (stereo unspecified),-15.0,54.6*,-35.0,-12.2,-2.7
CCN(CC)S(=O)(=O)c1cccc(C(=O)N/N=C(\C)c2ccc(O)cc2O)c1,64.2*,12.8*,14.3,.,-1.0
Cc1ccc(SCC(=O)OCC(=O)N2CCN(C(=O)c3ccco3)CC2)c(C)c1,-26.1,0.5,.,-1.4,-0.5
Cc1cccc(S(=O)Cc2ccc(C(=O)N3CCN(C(=O)c4ccco4)CC3)o2)c1 (stereo unspecified),0.9,-0.4,-16.3,-0.1,0.3
O=C(NNC(=O)c1cccnc1SCc1cccc([N+](=O)[O-])c1)c1ccc(F)cc1,-7.8,1.0,8.4,?,-0.8
COc1cccc(N2C(=NC(=O)CCC3CCCC3)SC3CS(=O)(=O)CC32)c1 (stereo unspecified),2.9,0.0,-18.5,-11.5,-0.4
C/C(=N\Nc1cc(N2CCCCC2)nc(C)n1)c1ccc(Br)cc1,72.0*,2.9,-32.5,59.8,0.0
OC(c1cc(-c2ccc(C(F)(F)F)cc2)nc(C(F)(F)F)c1)C1CCCCN1 (stereo unspecified),56.0*,-2.1,-1.7,108.2*,0.1
COc1ccc(CC(=O)Nc2nccs2)cc1OC,-4.3,-11.5,-5.5,-8.3,0.4
CN(CCCCOc1ccc(F)cc1)Cc1ccccc1,50.4,-6.2,-24.5,.,-0.6
Cc1nc(N2CCN(Cc3ccccc3)CC2)nc2c1C(=O)CC(C)C2 (stereo unspecified),71.5*,-0.1,2.4,-2.9,-1.2
CCc1ccc(CN2CCCC(CNC(=O)c3cc(OC)cc(OC)c3)C2)cc1 (stereo unspecified),44.9,0.2,-23.9,.,0.3
COc1ccc(N2C(=NC(=O)CCC3CCCC3)SC3CS(=O)(=O)CC32)cc1 (stereo unspecified),10.5,70.8*,-9.3,-2.1,1.8
O=c1c(Cl)c2oc3ccccc3nc-2c2ccccc12,-20.3,-0.6,-1.3,85.5*,-0.2
CN(C)c1ccc(/C=C/C(=O)c2cc(Cl)ccc2O)cc1,3.4,1.2,-31.2,6.5,-0.6
COc1cc(-c2nc3ccccn3c2NCc2ccccc2)ccc1SC1CCCCC1,61.3*,-7.6,.,15.9,0.4
COc1ccc(C(CCN)Cc2ccccc2)cc1 (stereo unspecified),89.4*,0.2,-1.8,-0.1,1.0
CCOC1=NN(c2ncc(C(F)(F)F)cc2Cl)C(=O)/C1=C/N(C)C,0.5,-0.9,-32.8,-6.6,0.5
O=C(Nc1ccc([N+](=O)[O-])cc1)Nc1ccc(OC(F)F)c(Cl)c1,.,.,-20.4,132.0*,1.3
Clc1ccc(OCCOCCN2CCCCC2)c(Br)c1,59.1*,-0.3,-13.4,1.9,0.6
CCOc1nc2cnccc2n(CC(=O)Nc2ccc(C)c(C)c2)c1=O,16.3,-0.2,-3.9,-4.3,1.1
COc1ccc(C(=O)CCNc2ccc(C)c(Cl)c2)cc1,-0.2,0.1,-3.8,-1.0,-1.3
Cn1c(C(=O)OC(C(=O)NC(C)(C)C)c2cccnc2)cc2sccc21 (stereo unspecified),64.4*,0.9,5.4,-8.9,0.2

# Screens deposited in PubChem by several laboratories.
